NTR1 ag: agonists of human NTR1, primary screen, imaging, U2OS cells, beta-arrestin-GFP, high content; 330,000 tested, 0.17% active; NTR1-U2OS beta-arrestin-GFP spot imaging, agonist mode; activation, % at 20 µM;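 active = activation at or above 40% of the spot to cytoplasm intensity ratio, with at least 20 cells analyzed; inconclusive = wells under 20 cells, flagged as cytotoxic or low count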;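 also: 0% = DMSO without peptide and 100% = 100 nM NTR1 peptide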
Target sequence (P30989 whole entry, looked up): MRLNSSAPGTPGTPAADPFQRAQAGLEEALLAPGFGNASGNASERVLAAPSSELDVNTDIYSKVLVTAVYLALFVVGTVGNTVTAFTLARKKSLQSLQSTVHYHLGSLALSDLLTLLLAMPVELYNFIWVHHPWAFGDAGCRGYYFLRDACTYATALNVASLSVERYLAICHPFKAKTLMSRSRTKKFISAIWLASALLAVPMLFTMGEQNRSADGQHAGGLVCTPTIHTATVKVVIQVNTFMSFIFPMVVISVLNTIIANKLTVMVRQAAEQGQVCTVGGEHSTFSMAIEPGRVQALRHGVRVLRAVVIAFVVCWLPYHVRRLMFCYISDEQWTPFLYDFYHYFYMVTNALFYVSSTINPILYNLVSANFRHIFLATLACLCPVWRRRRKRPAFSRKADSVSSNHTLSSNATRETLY
Hep lipid drop: inhibitors of hepatocyte lipid droplet formation, primary screen, imaging, high-throughput imaging, BODIPY stain; AID 1656, 2009; 240,000 tested, 0.4% active; AML12 mouse hepatocytes, oleate lipid droplets; inhibition, % at 6.5 µM;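 active = lipid droplet intensity inhibited by at least 50%, with more than 500 cells counted; inconclusive = wells with under 300 cells, treated as cytotoxic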
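Assay system: AML12 hepatocytes (mouse) / Also added: 100 µM oleic acid challenge / Times: overnight treatment with compound plus oleate / Detection: high-content imaging of BODIPY-stained droplets and DAPI nuclei / Evaluation: % inhibition of lipid droplet signal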
B2AR ag: beta2AR agonists driving receptor internalization, primary screen, cell-based, FAP fluorogen, flow cytometry; Beta-2 adrenergic receptor (Homo sapiens), P07550; Am2.2-beta2AR cells; response, % (no concentration beside the values); 340,000 tested, 0.43% active; AID 504454, 2011;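 active = response above a set limit, near 3 SD of response in nonfluorescent compounds, cut at about 42% in these data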
Arr AP2 block: inhibitors of beta-arrestin/AP2 binding, primary screen, biochemical, GPCR trafficking, flow cytometry; 340,000 tested, 0.31% active; FITC-arrestin peptide / GST-AP2 beads; AP2 beta2 appendage carries R879A mutation; beta-arrestin 1 C-terminal peptide binding to AP2 beta2-adaptin appendage (human); inhibition, % at 10 µM;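 active = inhibition above a set limit, near 3 SD of compounds lacking own fluorescence, cut at about 54% in these data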;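 also: plate controls were DMSO wells for no effect and 5 µM unlabelled arrestin peptide for full effect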
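test system = AP2 appendage R879A on GSH beads | buffer or medium = PBS plus Tween 20 (0.05%) and BSA (0.1%) | incubation = 12 min plus 1 h, RT | detection = bead flow cytometry, FITC channel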
GRK2 aptamer HTS: compounds blocking aptamer binding on GRK2 – biochemical, human GRK2, bead flow cytometry, HTS, primary screen. 330,000 tested, 0.59% active. inhibition of aptamer binding, % at 10 µM. Beta-adrenergic receptor kinase 1 (Homo sapiens), P25098. FAM-aptamer displacement from GRK2;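 active = inhibition of aptamer binding above 40%, roughly 3 SD of noise, on plates passing a quality check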;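 also: median bead fluorescence of bound FAM aptamer so fluorescent compounds give negative values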
H9c2 TAG inh: inhibitors of triacylglycerol accumulation, primary screen, cell-based, uHTS, fluorescence, H9c2. inhibition, % at 12.5 µM. 230,000 tested, 0.66% active. H9c2 cells, Nile Red lipid (TAG) fluorescence; cells loaded with 200 µM oleic acid. AID 651582, 2012;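 active = pattern-corrected inhibition of lipid staining of at least 50% with the nuclear-stain viability signal not falling by more than 50%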;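 also: 0% = DMSO wells and 100% = triacsin C control wells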
Numbers without * were called inactive; ? = inconclusive; nt = no result shown; ! = not confirmed by another sample. In the library only some 2% were active in any assay of this set; here they are far more common.

SMILES | NTR1 ag | Hep lipid drop | B2AR ag | Arr AP2 block | GRK2 aptamer HTS | H9c2 TAG inh
COc1ccc(NC(=O)CCNC(=O)c2ccco2)c(OC)c1 | -1.7 | -8.0 | 5.9 | -4.5 | 0.0 | nt
CCN(CC)S(=O)(=O)c1cccc(NC(=O)c2cccc(S(=O)(=O)N3CCCC3)c2)c1 | 4.8 | nt | 8.4 | -3.4 | 0.0 | -3.6
C(=N\Nc1nc2ccccc2[nH]1)/c1cccc2nccnc12 | -0.9 | -55.1 | 25.2 | 7.1 | 0.0 | 52.2*
O=[N+]([O-])c1ccc(O)c2ncccc12 | 4.3 | -23.1 | 0.2 | -5.6 | 0.0 | 8.6
CC(C)(C)c1ccc(OCC(=O)NCC(c2cccs2)N2CCOCC2)cc1 (configuration not stated) | 4.3 | nt | -2.4 | -12.7 | 2.0 | -0.1
O=C(N/N=C/c1cc(Br)ccc1O)c1ccncc1 | 0.0 | -15.3 | 5.4 | -13.9 | 4.0 | 55.9*
CCOC(=O)CCS(=O)(=O)c1nc(-c2ccccc2)cc(C(F)(F)F)n1 | -0.5 | -1.0 | 60.3* | 4.1 | 3.0 | 74.3*
Cc1ccc2oc(C(=O)Nc3cc(C)on3)c(C)c2c1 | -2.6 | nt | -8.6 | -34.4 | 0.0 | 1.4
O=C(NNC(=O)C1CC1)c1cc(Cl)nc2ccccc12 | -0.9 | 7.8 | -2.7 | -7.8 | 75.0* | 5.5
COc1ccc(C2=CC(=O)C[C@H](c3ccc(F)cc3)C2)cc1OC | 2.5 | nt | -8.2 | 4.7 | 4.0 | nt
O=c1ccnc(Nc2ccc([N+](=O)[O-])cc2)[nH]1 | -0.1 | nt | 3.9 | -15.6 | 1.0 | -5.9
O=C(/C=C/c1ccco1)NC(=S)Nc1ccc(N2CCCC2)cc1 | 4.0 | 41.3 | 43.6* | 52.2 | 0.0 | nt
CCO[C@H]1OC(C(=O)NCc2ccccc2)=C[C@@H](C(C)(C)C)[C@@H]1CCCO | 2.7 | nt | -2.4 | -6.2 | 0.0 | -14.9
Cc1cccc(NC(=O)c2nc[nH]c2C(=O)NCCCNC(=O)c2[nH]cnc2C(=O)Nc2cccc(C)c2)c1 | 15.0 | nt | 6.5 | -2.7 | 3.0 | 84.1*
COc1cccc(Nc2ccc(Nc3cccc(OC)c3)nn2)c1 | 2.7 | 6.7 | 14.2 | -7.0 | 0.0 | nt
O=C1OC2(c3ccccc31)c1cc(I)c(O)c(I)c1Oc1c2cc(I)c(O)c1I | -4.5 | nt | nt | nt | 76.0* | nt
CC(=O)c1cccc(NC(=O)C(C)OC(=O)C2CCC2)c1 (configuration not stated) | -0.3 | -3.7 | -3.2 | -19.4 | 0.0 | -0.5
C[C@@H](c1ccccc1)N1C[C@H]2CCCN2c2cc(Br)ccc2S1(=O)=O | 0.6 | nt | 3.3 | -16.0 | 41.0* | -16.1
O=C1Nc2ccccc2/C1=C\C(=O)c1ccccc1 | 15.6 | -4.7 | 19.9 | -0.3 | 0.0 | nt
COc1cc(/C=N/NC(=O)c2cc(O)cc(O)c2)ccc1OC(=O)c1ccccc1 | 4.8 | 0.7 | 9.7 | -4.9 | 44.0* | 1.4
CC(Sc1nnc(C2CC2)n1N)C(=O)NC1CCCCC1C (configuration not stated) | 0.4 | 13.8 | -5.9 | -10.8 | 0.0 | 5.9
Cc1cc(NC(=O)c2ccc3c(c2)OCCO3)ccc1NC(=O)c1ccco1 | -0.3 | 0.9 | -5.2 | 14.6 | 4.0 | nt
Fc1ccc2[nH]c3c(N4CCN(c5ccccc5)CC4)ncnc3c2c1 | 41.3* | -22.9 | 17.4 | 3.3 | 0.0 | -124.3
Cc1ccc(CNS(=O)(=O)c2ccccc2[N+](=O)[O-])cc1 | -0.3 | -11.9 | 0.2 | 12.4 | 4.0 | 5.8
COc1ccc(NC(=O)CCS(=O)(=O)c2ccc(OC)cc2)cc1 | -0.4 | -24.3 | -8.0 | -1.1 | 0.0 | 3.5
SMILES | NTR1 ag | Hep lipid drop | B2AR ag | Arr AP2 block | GRK2 aptamer HTS | H9c2 TAG inh
C#CCOCCOCCOCCNc1nc(N2CCN(C(=O)CCCCCCCCCCNC(=O)Cn3cc(CCCCCN)nn3)CC2)nc(N2CCN(C(=O)CCCCCCCCCCNC(=O)Cn3cc(C[C@@H](C)O)nn3)CC2)n1 | 1.0 | nt | 72.2* | 13.2 | 0.0 | 22.8
O=C(N/N=C/c1ccc(OC(=O)c2ccccc2Cl)cc1)c1cc(O)cc(O)c1 | 5.7 | 14.7 | 8.3 | 15.5 | 55.0* | 5.0
O=C1C=C(NCCc2cc(Br)c(O)c(Br)c2)C(=O)c2ncccc21 | nt | nt | 0.5 | 12.4 | nt | 52.8*
CCNC(=S)Nc1cc(-c2ccc(Cl)cc2)[nH]n1 | 3.4 | 21.6 | 10.9 | 21.8 | 0.0 | -3.4
CN=c1scc(C)n1/N=C/c1ccc(O)c(O)c1O | 2.9 | 3.8 | 69.0* | 29.5 | 21.0 | 7.0
COC(=O)Cn1cc(/C=N/NC(=O)COc2cccc3cccnc23)c2ccccc21 | 1.8 | -4.9 | 47.6* | 1.2 | 0.0 | 2.1
COC(=O)c1ccc(CO/N=C/c2ccc(OC)cc2OC)cc1 | 2.2 | 9.0 | -8.8 | -3.9 | 3.0 | nt
O=C(CN(C(=O)c1csnn1)c1ccccc1C(F)(F)F)NCc1ccccc1 | -0.3 | -26.5 | 1.5 | 12.0 | 2.0 | nt
COc1ccc(C(=O)/C=C/C(=O)N(CC(=O)NCCC(C)C)Cc2cccs2)c(O)c1 | nt | 22.1 | 119.7* | 13.6 | nt | 9.1
N#C/C(=C\c1sc(N2CCOCC2)nc1-c1ccccc1)C(=O)Nc1cccc2ccccc12 | nt | 55.6* | nt | nt | nt | nt
COc1cc(/C=N/NC(=O)c2ccc3ccccc3c2)ccc1Oc1ccc([N+](=O)[O-])cn1 | 0.5 | 55.5* | 9.2 | 10.4 | 0.0 | 22.3
COc1ccc(CN(C)C(=O)C(Cc2ccccc2)NC(=O)c2ccccc2)c(OC)c1 (configuration not stated) | 1.0 | nt | 9.8 | 3.9 | 0.0 | -8.4
O=C1c2ccc3c4c(ccc(c24)C(=O)N1c1cccc(O)c1)C(=O)N(c1cccc(O)c1)C3=O | 6.8 | -13.5 | 11.0 | 6.1 | 0.0 | 67.9*
O=C(Nc1ccccn1)c1cc(-c2cccc(Cl)c2)nc2ccccc12 | -1.8 | nt | 0.9 | 23.2 | 0.0 | 12.2
O=C(c1ccco1)N1CCN(C2CN(Cc3ccc([N+](=O)[O-])cc3)S(=O)(=O)C2)CC1 (configuration not stated) | nt | nt | nt | nt | nt | 11.4
CCOC(=O)COc1ccccc1/C=C\[N+](=O)[O-] | nt | -27.6 | 51.4* | -2.1 | 0.0 | nt
Cc1ccc(NC(=O)C2CCCN2C(=O)c2cccs2)cc1C (configuration not stated) | -1.1 | nt | -8.0 | 2.4 | 0.0 | 9.5
CCCNC(=O)c1nnsc1S(=O)c1ccc(Cl)cc1 (configuration not stated) | 6.6 | 0.5 | 50.3* | 3.3 | nt | nt
Cc1oc(=O)cc(OCc2ccccc2)c1C | -0.5 | nt | -6.9 | 5.1 | 45.0* | 7.2

Source: PubChem
